Measurements collected from several papers.
Protocols differ between the studies behind these lines.
CDK4 with cyclin D1: Cyclin-dependent kinase 4, with cyclin D1 (CDK4, Homo sapiens, UniProt P11802)
CHRM2: Muscarinic acetylcholine receptor M2 (CHRM2, Homo sapiens, UniProt P08172)
CDK4 with cyclin D3: Cyclin-dependent kinase 4, with cyclin D3 (CDK4, Homo sapiens, UniProt P11802)
AMY2: Pancreatic alpha-amylase (AMY2, Sus scrofa, UniProt P00690)
SLC22A8: Organic anion transporter 3 (SLC22A8, Homo sapiens, UniProt Q8TCC7)

| SMILES | target | assay | test system | conditions | IC50 [nM] |
| --- | --- | --- | --- | --- | --- |
| CN1CCN(c2cc(=O)c3ccc(Nc4ncc5cc(C(=O)N(C)C)n(C6CCCC6)c5n4)cc3o2)CC1 | CDK4 with cyclin D1 | enzyme activity, inhibitor, radiometric |  |  | 8 |
| O=C(CCNC(=O)CNC(=O)CC(c1ccccc1)(c1ccccc1)c1ccccc1)NC[C@@H]1CCCN(Cc2cccnc2F)C1 | CHRM2 | ligand displacement, radioligand |  | cell membranes | > 30000 |
| Cc1cc(S(=O)(=O)NCCO[C@H]2CC[C@H](CN3CCC(c4ccn5c(N6CCC(=O)NC6=O)cnc5c4)CC3)CC2)ccc1Nc1ncc2cc(Cl)c(=O)n(C3CCCC3)c2n1 | CDK4 with cyclin D3 | enzyme activity, inhibitor, radiometric |  |  | 26 |
| O=c1cc(-c2ccc(O)c(O)c2)oc2cc(O)cc(O)c12 | AMY2 | enzyme activity, inhibitor |  |  | 2180 |
| O=C(CCNC(=O)CNC(=O)CC(c1ccccc1)(c1ccccc1)c1ccccc1)NC[C@@H]1CCCN(Cc2ccc(F)nc2)C1 | CHRM2 | ligand displacement, radioligand |  | cell membranes | > 30000 |
| CNS(=O)(=O)c1ccc(Nc2ncc(C(F)(F)F)c([C@H]3CC[C@](C)(O)CC3)n2)c(C)c1 | CDK4 with cyclin D3 | enzyme activity, inhibitor, radiometric |  |  | 247 |
| Cc1c(N2CCOCC2)oc2c(-c3ccc(Nc4ncc5cc(C(=O)N(C)C)n(C6CCCC6)c5n4)cc3F)cccc2c1=O | CDK4 with cyclin D1 | enzyme activity, inhibitor, radiometric |  |  | 3300 |
| NC(=O)c1nnn(Cc2cc(Cl)c(C(=O)c3ccc(Cl)cc3)c(Cl)c2)c1N | CHRM2 | cAMP, antagonist |  |  | 1850 |
| Cc1cc(O)c(-c2ccc([C@@H](C)CN(C)C)cc2)c2c1[nH]c(=O)c1sccc12 | CDK4 with cyclin D1 | enzyme activity, inhibitor |  |  | > 1000 |
| CNS(=O)(=O)c1ccc(Nc2ncc3cc(Cl)c(=O)n(C4CCCC4)c3n2)c(C)c1 | CDK4 with cyclin D3 | enzyme activity, inhibitor, radiometric |  |  | 22 |
| CN(C)C(=O)c1cc2cnc(Nc3ccc(-c4cccc5c(=O)cc(N6CCOCC6)oc45)cc3)nc2n1C1CCCC1 | CDK4 with cyclin D1 | enzyme activity, inhibitor, radiometric |  |  | 226 |
| CNS(=O)(=O)c1ccc(Nc2ncc(C(F)(F)F)c(N3CCCC(C)(O)C3)n2)c(C)c1 (stereo not shown) | CDK4 with cyclin D3 | enzyme activity, inhibitor, radiometric |  |  | 710 |
| CC(C)NC(=O)COc1cccc(-c2nc(Nc3ccc4[nH]ncc4c3)c3ccccc3n2)c1 | SLC22A8 | transporter uptake, inhibitor, radiometric | HEK293 |  | > 1000 |
| C[C@H]1CN(C(=O)CC#N)[C@]12CCN(c1ncnc3[nH]ccc13)C2 | SLC22A8 | transporter uptake, inhibitor |  |  | 6380 |
| CN(C)C(=O)c1cc2cnc(Nc3ccc(-c4cccc5c(=O)cc(N6CCOCC6)oc45)c(F)c3)nc2n1C1CCCC1 | CDK4 with cyclin D1 | enzyme activity, inhibitor, radiometric |  |  | 116 |
| NC/C(=C\F)COc1cccc(Cn2c(=S)[nH]c(=O)c3[nH]cnc32)c1 | Voltage-dependent L-type calcium channel subunit alpha-1C (CACNA1C, Homo sapiens, UniProt Q13936) | ion current, inhibitor |  |  | > 100000 |
| O=C(/C=C/c1ccc(O)c(O)c1)O[C@H](Cc1ccc(O)c(O)c1)C(=O)O | Pancreatic triacylglycerol lipase (PNLIP, Sus scrofa, UniProt P00591) | enzyme activity, inhibitor, absorbance |  | pH 8 | 137000 |
| O=c1c(O)c(-c2ccc(O)c(O)c2)oc2c(Br)c(O)c(Br)c(O)c12 | AMY2 | enzyme activity, inhibitor |  |  | 19900 |
| CN(C)C(=O)c1cc2cnc(Nc3cncc(-c4cccc5c(=O)cc(N6CCOCC6)oc45)c3)nc2n1C1CCCC1 | CDK4 with cyclin D1 | enzyme activity, inhibitor, radiometric |  |  | 54 |
